CHRM5 antagonist – antagonists of human muscarinic M5 receptor (CHRM5). P08912. CHO-hM5 cells, Fluo-8 calcium fluorescence, ACh EC80. inhibition, % at 3 µM. hit rate 0.59% among 360,000. AID 624040;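 active = inhibition above a per-plate cutoff, the mean of that plate's test compounds plus 3 SD, cut at about 27% in these data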;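 note: 0% = acetylcholine EC80 with DMSO and 100% = DMSO without agonist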
Target sequence (P08912 whole entry, looked up): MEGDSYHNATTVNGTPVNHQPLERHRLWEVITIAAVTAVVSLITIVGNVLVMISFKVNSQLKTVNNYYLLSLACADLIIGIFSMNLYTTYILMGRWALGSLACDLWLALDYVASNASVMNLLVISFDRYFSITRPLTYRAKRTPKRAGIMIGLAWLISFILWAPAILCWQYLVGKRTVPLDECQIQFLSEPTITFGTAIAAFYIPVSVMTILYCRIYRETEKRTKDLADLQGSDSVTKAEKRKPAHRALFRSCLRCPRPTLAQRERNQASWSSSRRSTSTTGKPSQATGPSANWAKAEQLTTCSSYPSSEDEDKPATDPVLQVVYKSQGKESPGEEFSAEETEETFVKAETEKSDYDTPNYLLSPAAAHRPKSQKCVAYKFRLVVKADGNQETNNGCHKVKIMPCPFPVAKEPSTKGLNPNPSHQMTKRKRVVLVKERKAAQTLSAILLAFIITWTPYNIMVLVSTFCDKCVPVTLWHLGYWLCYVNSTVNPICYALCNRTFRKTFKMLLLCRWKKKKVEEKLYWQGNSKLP
M5 PAM – potentiates acetylcholine response at human M5 receptor; P08912; CHO-K1 hM5, Fluo-8 calcium, ACh EC20 PAM; 0% = ACh EC20, 100% = ACh EC100; activation, % at 3 µM; hit rate 0.3% among 360,000; AID 624038;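 active = activation above the run cutoff, the mean activation of all test compounds plus 3 SD, cut at about 18% in these data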
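Assay system: CHO-K1 hM5 cells. Also added: acetylcholine at EC20 concentration, added after compound. Dosing: 3 µM, single dose. Times: compound preincubation 140 s before EC20 acetylcholine addition. Signal: Fluo-8 calcium fluorescence. Measure: % activation relative to EC20 and EC100 ACh responses. Repeats: singlicate, one well per test compound.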
CHRM4 antagonist – blocks acetylcholine activation of human M4 receptor; AID 624125; P08173; inhibition, % at 3 µM; hit rate 0.73% among 360,000; CHO-hM4 cells, ACh EC80, Fluo-8 calcium fluorescence;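 active = inhibition above its plate's cutoff, the mean inhibition of sample wells plus 3 SD, cut at about 27% in these data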;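 note: 0% = acetylcholine EC80 with DMSO and 100% = DMSO without agonist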
CHRM4 PAM – CHRM4 positive allosteric modulation; AID 624126; activation, % at 3 µM; P08173; hit rate 0.4% among 360,000; CHO-K1 hM4/Gqi5, Fluo-8 calcium fluorescence, ACh EC20; 0% = ACh EC20, 100% = maximal ACh;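 active = activation above its plate's cutoff, the mean activation of sample wells plus 3 SD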
M4 ag – agonists of human muscarinic M4 receptor (CHRM4) | activation, % at 3 µM | P08173 | CHO-K1 hM4/Gqi5, Fluo-8 calcium fluorescence; vehicle 0%, full acetylcholine response 100% | hit rate 0.14% among 360,000 | AID 624127;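 active = activation above the run mean over all test wells plus 3 SD, cut at about 32% in these data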;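 note: peak over basal fluorescence ratio per well then scaled between controls; 0% = DMSO wells and 100% = acetylcholine at EC100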
M5 ag – CHRM5 agonism in calcium assay; P08912; CHO-K1 hM5 cells, Fluo-8 calcium fluorescence; 0% DMSO wells, 100% maximal acetylcholine response; activation, % at 3 µM; hit rate 0.19% among 360,000; AID 624037;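 active = activation above the run's mean over test compounds plus 3 SD, cut at about 23% in these data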;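 note: signal is peak over basal fluorescence ratio across the kinetic read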
Starred values were filed as active, the others as inactive; ! = not confirmed by another sample. Shown are actives, neighbours in structure and some others; about 1.8% of the full set was active somewhere.

COc1ccc(NC(=O)C2CCN(S(=O)(=O)c3ccc(N4CCCC4=O)cc3)CC2)c(OC)c1 was read as CHRM5 antagonist 2, M5 PAM -3, CHRM4 antagonist -12, CHRM4 PAM 2, M4 ag 2 and M5 ag -3.
Screening CC(=O)Nc1c(O)nc(SCC(=O)Nc2ccc(C(C)=O)cc2)[nH]c1=O returned CHRM5 antagonist 1, M5 PAM 2, CHRM4 antagonist 3, CHRM4 PAM 0, M4 ag 2 and M5 ag 4.
`Cc1occc1C(=O)NC(C)CCc1ccccc1` (configuration not stated) gave CHRM5 antagonist -1, M5 PAM 3, CHRM4 antagonist 4, CHRM4 PAM -1, M4 ag 0 and M5 ag -1.
COc1ccc(CCNc2ncnc3c2oc2ccccc23)cc1OC was read as CHRM5 antagonist 50*, M5 PAM -16, CHRM4 antagonist 26, CHRM4 PAM -21, M4 ag 21 and M5 ag 7.
For CCSc1nnc(NC(=O)CSc2nc3c(c(=O)n2CCOC)SC(C)C3)s1 (configuration not stated) the results were CHRM5 antagonist 2, M5 PAM -8, CHRM4 antagonist 32*, CHRM4 PAM -12, M4 ag 0 and M5 ag 0.
CN1CCS/C1=C/C=C1\SC(=S)N(CC(=O)O)C1=O was read as CHRM5 antagonist 5, M5 PAM -7, CHRM4 antagonist 9, CHRM4 PAM -9, M4 ag 15 and M5 ag 31*.
For CN(C(=O)c1ccccn1)C1(C(=O)NC2CCCCC2)CCCCC1 the results were CHRM5 antagonist 6, M5 PAM 17, CHRM4 antagonist -4, CHRM4 PAM -2, M4 ag -1 and M5 ag -9.
For O=C1N/C(=C/c2ccc(N3CCCC3)cc2)C(=O)N1c1ccccc1 the results were CHRM5 antagonist -5, M5 PAM -4, CHRM4 antagonist -6, CHRM4 PAM -7, M4 ag 1 and M5 ag -2.
`COc1ccc(N/C=C(\C#N)c2nc3ccccc3n2C)c(OC)c1` gave CHRM5 antagonist 11, M5 PAM -10, CHRM4 antagonist 28*, CHRM4 PAM -15, M4 ag 7 and M5 ag -2.
Screening CC1CCCN(c2ccc(C(=O)OCC(=O)N3c4ccccc4Sc4ccccc43)cc2[N+](=O)[O-])C1 (configuration not stated) returned CHRM5 antagonist 6, M5 PAM -18, CHRM4 antagonist 30*, CHRM4 PAM -32, M4 ag -1 and M5 ag -5.
For Cc1nn(C)cc1C(C(=O)NC1CCCCC1)N(C(=O)c1cnccn1)c1ccc(Oc2ccccc2)cc1 (configuration not stated) the results were CHRM5 antagonist -9, M5 PAM 1, CHRM4 antagonist -11, CHRM4 PAM 24*, M4 ag 2 and M5 ag -2.
Screening CCOC(=O)c1ccc(N2CCN(c3ccc(F)cc3)CC2)c(NC(=O)Nc2cccc(OC)c2)c1 returned CHRM5 antagonist -2, M5 PAM -3, CHRM4 antagonist -3, CHRM4 PAM 3, M4 ag 3 and M5 ag -1.
Screening C[C@@H]1CN([C@H](C)CO)C(=O)c2cc(NC(=O)Nc3ccc(C(F)(F)F)cc3)ccc2O[C@H]1CN(C)S(=O)(=O)c1cccs1 returned CHRM5 antagonist 6, M5 PAM 2, CHRM4 antagonist -1, CHRM4 PAM 0, M4 ag 1 and M5 ag 0.
`O=C(NCc1ccccc1Cl)C(=O)c1cn(CC(=O)N2CCOCC2)c2ccccc12` gave CHRM5 antagonist 20, M5 PAM 23*, CHRM4 antagonist -13, CHRM4 PAM 2, M4 ag 8 and M5 ag 13.
C=CCn1c2ccccc2c2nnc(SCC(N)=O)nc21 was read as CHRM5 antagonist 5, M5 PAM -1, CHRM4 antagonist 2, CHRM4 PAM 2, M4 ag 2 and M5 ag -2.
O=C(COC(=O)c1ccccc1NS(=O)(=O)c1ccc(Cl)cc1)NCc1ccccc1 was read as CHRM5 antagonist -10, M5 PAM 10, CHRM4 antagonist 0, CHRM4 PAM 21*, M4 ag 2 and M5 ag 0.
For Cc1cccc(N(CC(=O)NC2CCCCC2)C(=O)CCCC(=O)Nc2ccccn2)c1C the results were CHRM5 antagonist 16, M5 PAM -4, CHRM4 antagonist 6, CHRM4 PAM -7, M4 ag 0 and M5 ag 0.
For O=C(C[n+]1ccccc1)N1c2ccccc2Sc2ccccc21 the results were CHRM5 antagonist 98*, M5 PAM -18, CHRM4 antagonist 99*, CHRM4 PAM -27, M4 ag 1 and M5 ag -10.
`C[C@@H]1CN([C@@H](C)CO)C(=O)CCCn2nncc2CO[C@H]1CN(C)C(=O)C1CC1` gave CHRM5 antagonist 2, M5 PAM 1, CHRM4 antagonist 7, CHRM4 PAM -2, M4 ag 0 and M5 ag 2.
For CSc1ccc2c(c1)C(N1CCN(C)CC1)Cc1ccccc1S2 (configuration not stated) the results were CHRM5 antagonist 70*, M5 PAM -18, CHRM4 antagonist 55*, CHRM4 PAM -18, M4 ag 25 and M5 ag 4.
CCn1cc([N+](=O)[O-])c(C(=O)N2CCCc3ccccc32)n1 was read as CHRM5 antagonist 1, M5 PAM 2, CHRM4 antagonist 4, CHRM4 PAM 22*, M4 ag 1 and M5 ag -4.
`CCn1nc(C(=O)OCc2c(C)noc2C)c2ccccc2c1=O` gave CHRM5 antagonist 8, M5 PAM 56*, CHRM4 antagonist -2, CHRM4 PAM 6, M4 ag 0 and M5 ag -6.
CN(C(=O)Cn1cc(C(F)(F)F)ccc1=O)c1c(N)n(Cc2ccccc2)c(=O)[nH]c1=O was read as CHRM5 antagonist -1, M5 PAM 11, CHRM4 antagonist 19, CHRM4 PAM 18, M4 ag 1 and M5 ag 2.
Screening COc1cc(C(=O)OCC(=O)Nc2ccc3c(c2)OC(F)(F)O3)ccc1OCc1c(C)noc1C returned CHRM5 antagonist -3, M5 PAM 32*, CHRM4 antagonist 6, CHRM4 PAM 7, M4 ag 1 and M5 ag -4.
Screening CCCCN1C[C@H](CSC)[C@@H](CC(=O)Nc2ccc(Br)cc2)C1=O returned CHRM5 antagonist 0, M5 PAM -7, CHRM4 antagonist -7, CHRM4 PAM -10, M4 ag 4 and M5 ag 2.

High-throughput results (PubChem BioAssay)
